How the values were obtained:
[1] = Partition coefficient (logP); format: physicochemical; settings: octanol/water
Summary of the method: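 Shake-flask octanol–water distribution coefficient at pH 7.4 (50 mM TRIS), not corrected for ionization. Quadruplicate samples were shaken overnight with 1-octanol at 22–24 °C and the layers settled 1–2 h before separation. Quantified by UV spectrometry and expressed as the log of the fraction in the octanol layer.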

[2] = test system: Monkey; assay: Iron clearing activity when administered 150 uM/kg orally to Cebus apella Primates (n = 4) [% stool/% urine = 70/30]; format: functional
[3] = test system: Monkey; assay: Iron clearing activity when administered 150 uM/kg orally to Cebus apella Primates (n = 4) [% stool/% urine = 81/19]; format: functional
[4] = test system: Monkey; assay: Iron clearing activity when administered 150 uM/kg orally to Cebus apella Primates (n = 4) [% stool/% urine = 86/14]; format: functional

Row | logP [1] | Compound | Efficiency [2] | Efficiency [3] | Efficiency [4]
1 | -0.7 | COc1ccc(C2=N[C@@](C)(C(=O)O)CS2)c(O)c1 | 24.4% |  | 
2 | -0.91 | CC1(C)SC(c2ccc(O)cc2O)=N[C@H]1C(=O)O | 12.3% |  | 
3 | -0.89 | COc1ccc(C2=N[C@@H](C(=O)O)CS2)c(O)c1 |  | 16.2% | 
4 | -1.05 | C[C@]1(C(=O)O)CSC(c2ccc(O)cc2O)=N1 [DEFERITRIN] |  |  | 13.4%
5 | -1.33 | O=C(O)[C@H]1CSC(c2ccc(O)cc2O)=N1 | 4.2% |  | 

From ChEMBL document CHEMBL1136762, “Methoxylation of desazadesferrithiocin analogues: enhanced iron clearing efficiency” (J Med Chem, 2003)
